We go through 16 compounds from paper PMC9996623 (ACS Omega, 2023).

One experiment concerns the target HIV-1 integrase (Human immunodeficiency virus type 1 group M subtype B, UniProt P04585). Put plainly: HIV-1 integrase strand transfer. The format is biochemical. To be noted: for inhibition at 10 µM: read-out: %ST inhibition (percentage inhibition of strand transfer activity of integrase enzyme), 10 μM dose, WT (wild-type) integrase; for fold increase in %ST inhibition compared to 10a: versus 10a.

In another experiment the test system is TZM-bl cells. Description: MTT cytotoxicity assay on TZM-bl cells. The format is cell-based. The following applies: IC50 values at 48 h, 3.125 to 200 μM. The method in brief: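 Medium with compound removed; MTT reagent (5 mg/mL) added for 4 h; formazan dissolved in DMSO with shaking; absorbance read at 570 nm against a 630 nm reference. Percent viability plotted versus concentration.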
(Tetrazolium dyes change colour on reduction, which living cells bring about.)

Usually inhibition stands for the drop in the measured response relative to a control, in per cent. Consider `Cn1cc(-c2ccccc2)c2ccc(Cl)nc21` [10a, 6-Chloro-1-methyl-3-phenyl-1H-pyrrolo[2,3-b]pyridine], for which the inhibition at 10 µM on HIV-1 integrase was 14%.

As to `Cc1ccc(-c2cn(C)c3nc(Cl)ccc23)cc1` [10b, 6-Chloro-1-methyl-3-(p-tolyl)-1H-pyrrolo[2,3-b]pyridine], the “fold increase in %ST inhibition compared to 10a” value at HIV-1 integrase (10 μM dose) is recorded as about 3 fold. Besides, the inhibition at 10 µM on HIV-1 integrase worked out at 41%.

Consider `Cc1cccc(-c2cn(C)c3nc(Cl)ccc23)c1` [10c, 6-Chloro-1-methyl-3-(m-tolyl)-1H-pyrrolo[2,3-b]pyridine], for which the inhibition at 10 µM at HIV-1 integrase was determined as 19.4%.

Regarding `COc1ccc(-c2cn(C)c3nc(Cl)ccc23)cc1` [10d, 6-Chloro-3-(4-methoxyphenyl)-1-methyl-1H-pyrrolo[2,3-b]pyridine], on HIV-1 integrase, the inhibition at 10 µM came out at 56%.

With `Cn1cc(-c2ccc(F)cc2)c2ccc(Cl)nc21` [10e, 6-Chloro-3-(4-fluorophenyl)-1-methyl-1H-pyrrolo[2,3-b]pyridine], the inhibition at 10 µM on HIV-1 integrase is 38.3%.

Consider `Cn1cc(-c2cc(C(F)(F)F)cc(C(F)(F)F)c2)c2ccc(Cl)nc21` [10f, 3-(3,5-Bis(trifluoromethyl)phenyl)-6-chloro-1-methyl-1H-pyrrolo[2,3-b]pyridine], for which, at HIV-1 integrase, the inhibition at 10 µM was found to be 48.3%.

As for `Cn1cc(-c2ccc3c(c2)OCO3)c2ccc(Cl)nc21` [10h, 3-(Benzo[d][1,3]dioxol-5-yl)-6-chloro-1-methyl-1H-pyrrolo[2,3-b]pyridine], the inhibition at 10 µM at HIV-1 integrase was 54%.

As for `COc1ccc(-c2ccc3c(-c4ccccc4)cn(C)c3n2)cc1` [11a, 6-(4-Methoxyphenyl)-1-methyl-3-phenyl-1H-pyrrolo[2,3-b]pyridine], the “fold increase in %ST inhibition compared to 10a” value on HIV-1 integrase (10 μM dose) is about 2 fold. In addition, on HIV-1 integrase, the inhibition at 10 µM is 39.3%.

Turning to `Cc1ccc(-c2ccc3c(-c4ccccc4)cn(C)c3n2)cc1` [11b, 1-Methyl-3-phenyl-6-(p-tolyl)-1H-pyrrolo[2,3-b]pyridine], at HIV-1 integrase, the inhibition at 10 µM worked out at 51.7%.

On to `Cn1cc(-c2ccccc2)c2ccc(-c3cc(C(F)(F)F)cc(C(F)(F)F)c3)nc21` [11c, 6-(3,5-Bis(trifluoromethyl)phenyl)-1-methyl-3-phenyl-1H-pyrrolo[2,3-b]pyridine], for which the inhibition at 10 µM at HIV-1 integrase is 36.4%.

For the compound `COc1ccc(-c2ccc3c(-c4ccc(F)cc4F)cn(C)c3n2)cc1` [11d, 3-(2,4-Difluorophenyl)-6-(4-methoxyphenyl)-1-methyl-1H-pyrrolo[2,3-b]pyridine], the inhibition at 10 µM on HIV-1 integrase amounted to 72%.

In the case of `Cn1cc(-c2ccccc2)c2ccc(-c3ccsc3)nc21` [11e, 1-Methyl-3-phenyl-6-(thiophen-3-yl)-1H-pyrrolo[2,3-b]pyridine], the inhibition at 10 µM on HIV-1 integrase was 41.6%.

Turning to `Cn1cc(-c2ccc3c(c2)OCO3)c2ccc(-c3ccncc3)nc21` [11f, 3-(Benzo[d][1,3]dioxol-5-yl)-1-methyl-6-(pyridin-4-yl)-1H-pyrrolo[2,3-b]pyridine], the “fold increase in %ST inhibition comparing 10h and 11f” value on HIV-1 integrase (10 μM dose, versus 10h) is given as about 1.3 fold. The inhibition at 10 µM on HIV-1 integrase is 71%. In the experiment on TZM-bl cells, the “IC50 in TZM-bl” value is “minimal cytotoxicity”.

For `COc1ccc(Cn2cc(-c3ccsc3)c3ccc(-c4ccncc4)nc32)cc1` [12a, 1-(4-Methoxybenzyl)-6-(pyridin-4-yl)-3-(thiophen-3-yl)-1H-pyrrolo[2,3-b]pyridine], the inhibition at 10 µM on HIV-1 integrase was found to be 15.9%.

Regarding `COc1ccc(Cn2cc(-c3ccc4c(c3)OCO4)c3ccc(-c4ccc5ccccc5c4)nc32)cc1` [12b, 3-(Benzo[d][1,3]dioxol-5-yl)-1-(4-methoxybenzyl)-6-(naphthalen-2-yl)-1H-pyrrolo[2,3-b]pyridine], the inhibition at 10 µM on HIV-1 integrase was 24.1%.

Regarding `Cc1nnc(C(=O)NC(C)(C)c2nc(C(=O)NCc3ccc(F)cc3)c(O)c(=O)n2C)o1` [RAL, Raltegravir, reference compound], the inhibition at 10 µM at HIV-1 integrase stood at 82%.
